From ChEMBL document CHEMBL4732178, “Dioxotriazine derivatives as a new class of P2X receptor antagonists: Identification of a lead and initial SAR studies” (Bioorg Med Chem Lett, 2021)

Experiments:
[1] = Clearance in rat at 0.5 mg/kg, iv or 1 mg/kg, po; type: ADME, organism-based; conditions: in vivo
[2] = Half life in rat at 0.5 mg/kg, iv or 1 mg/kg, po; type: ADME, organism-based; conditions: in vivo
[3] = Oral bioavailability in rat or 1 mg/kg; type: ADME, organism-based; conditions: in vivo
[4] = Microsomal stability in human liver microsomes assessed as parent compound remaining incubated for 30 mins in presence or absence of NADPH generating system; type: ADME, Microsome; conditions: read-out: Stabilty
Procedure, shortened: (§1)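 Compound incubated 30 min at 37 °C with human or rat liver microsomes (0.5 mg protein/mL), with or without NADPH-generating system; percent parent remaining reported.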

[5] = Microsomal stability in rat liver microsomes assessed as parent compound remaining incubated for 30 mins in presence or absence of NADPH generating system; type: ADME, Microsome; conditions: read-out: Stabilty; procedure, shortened: as §1
[6] = Clearance in rat at 1 mg/kg, iv or 3 mg/kg, po; type: ADME, organism-based; conditions: in vivo
[7] = Oral bioavailability in rat at 3 mg/kg; type: ADME, organism-based; conditions: in vivo
[8] = AUC in rat at 3 mg/kg, po; type: ADME, organism-based; design: dose 3 mg/kg; conditions: in vivo
[9] = Cmax in rat at 3 mg/kg, po; type: ADME, organism-based; design: route oral, dose 3 mg/kg; conditions: in vivo
[10] = Half life in rat at 1 mg/kg, iv or 3 mg/kg, po; type: ADME, organism-based; conditions: in vivo

Row | Structure (SMILES) | remaining at 0.5 h [4] [%] | remaining at 0.5 h [5] [%] | other results
1 | CC(C)Oc1ccc(Nc2nc(=O)n(CCC(=O)O)c(=O)n2Cc2ccc(Cl)cc2)cc1Cl |  |  | clearance [1]: 0.03 L/h/kg; half-life [2]: 6 h; bioavailability [3]: 43.2%
2 | CC(C)Oc1ccc(/N=c2\[nH]c(=O)n(CC(=O)O)c(=O)n2Cc2ccc(Cl)cc2)cc1Cl |  |  | clearance [1]: 0.102 L/h/kg; half-life [2]: 2.1 h; bioavailability [3]: 71.2%
3 | CC(C)Oc1ccc(Nc2nc(=O)n(CCC(N)=O)c(=O)n2Cc2ccc(Cl)cc2)cc1F | 94 | 61 | 
4 | CC(C)Oc1ccc(Nc2nc(=O)n(CCCC(=O)O)c(=O)n2Cc2ccc(Cl)cc2)cc1F | 106 | 103 | 
5 | CC(C)Oc1ccc(Nc2nc(=O)c(CC(=O)O)cn2Cc2ccc(Cl)cc2)cc1Cl |  |  | clearance [1]: 0.498 L/h/kg; half-life [2]: 1.8 h; bioavailability [3]: 79.9%
6 | CC(=O)NCCCn1c(=O)nc(Nc2ccc(OC(C)C)c(F)c2)n(Cc2ccc(Cl)cc2)c1=O | 47 | 15 | 
7 | CNC(=O)CCn1c(=O)nc(Nc2ccc(OC(C)C)c(F)c2)n(Cc2ccc(Cl)cc2)c1=O | 86 | 30 | 
8 | CC(C)Oc1ccc(Nc2nc(=O)n(CC(C)(C)C(=O)O)c(=O)n2Cc2ccc(Cl)cc2)cc1F |  |  | clearance [6]: 0.18 L/h/kg; bioavailability [7]: 47.3%; AUC [8]: 6.99 µg·h/mL; Cmax [9]: 1.26 µg/mL; half-life [10]: 9.6 h
9 | CC(C)Oc1ccc(Nc2nc(=O)n(CCCCO)c(=O)n2Cc2ccc(Cl)cc2)cc1F | 59 | 36 | 
10 | COc1cc(C(C)C)c(Oc2cnc(NC(CO)CO)nc2N)cc1I |  |  | clearance [6]: 2.52 L/h/kg; bioavailability [7]: 30.3%; AUC [8]: 0.369 µg·h/mL; Cmax [9]: 0.118 µg/mL; half-life [10]: 1.1 h
11 | CC(=O)NCCn1c(=O)nc(Nc2ccc(OC(C)C)c(F)c2)n(Cc2ccc(Cl)cc2)c1=O | 45 | 1 | 
12 | CC(C)Oc1ccc(Nc2nc(=O)n(C(C)C)c(=O)n2Cc2ccc(Cl)cc2)cc1 |  |  | clearance [1]: 1.43 L/h/kg; bioavailability [3]: 25.2%
13 | Cc1ccc(Cn2c(Nc3ccc(OC(C)C)c(Cl)c3)nc(=O)n(CCC(=O)O)c2=O)cc1 |  |  | clearance [6]: 0.162 L/h/kg; bioavailability [7]: 71.8%; AUC [8]: 14.3 µg·h/mL; half-life [10]: 1.6 h
14 | CC(C)Oc1ccc(Nc2cc(=O)n(CCC(=O)O)c(=O)n2Cc2ccc(Cl)cc2)cc1Cl |  |  | clearance [1]: 0.126 L/h/kg; half-life [2]: 2.2 h; bioavailability [3]: 61.5%
15 | CC(C)Oc1ccc(Nc2nc(=O)[nH]c(=O)n2Cc2ccc(Cl)cc2)cc1F | 78 | 54 | 

Now from value to molecule, other results behind:

Row | remaining at 0.5 h [4] [%] | remaining at 0.5 h [5] [%] | Structure (SMILES) | other results
16 | 82 | 29 | CC(C)Oc1ccc(Nc2nc(=O)n(CCCO)c(=O)n2Cc2ccc(Cl)cc2)cc1F | 
17 | 86 | 42 | CCn1c(=O)nc(Nc2ccc(OC(C)C)c(F)c2)n(Cc2ccc(Cl)cc2)c1=O | 
18 | 68 | 41 | CC(C)Oc1ccc(Nc2nc(=O)n(CC#N)c(=O)n2Cc2ccc(Cl)cc2)cc1F | 
19 | 99 | 97 | CC(C)Oc1ccc(Nc2nc(=O)n(CC(=O)O)c(=O)n2Cc2ccc(Cl)cc2)cc1F | 
20 | 92 | 99 | CC(C)Oc1ccc(Nc2nc(=O)n(CCC(=O)O)c(=O)n2Cc2ccc(Cl)cc2)cc1F | 
21 | 59 | 30 | CC(C)Oc1ccc(Nc2nc(=O)n(CCC#N)c(=O)n2Cc2ccc(Cl)cc2)cc1F | 
22 | 36 | 35 | CCCn1c(=O)nc(Nc2ccc(OC(C)C)c(F)c2)n(Cc2ccc(Cl)cc2)c1=O | 
23 | 21 | 1 | CC(C)Oc1ccc(Nc2nc(=O)n(Cc3ccccc3)c(=O)n2Cc2ccc(Cl)cc2)cc1F | 
24 | 92 | 60 | CC(C)Oc1ccc(Nc2nc(=O)n(CCO)c(=O)n2Cc2ccc(Cl)cc2)cc1F | 
25 | 0 | 2 | CC(=O)n1c(=O)nc(Nc2ccc(OC(C)C)c(F)c2)n(Cc2ccc(Cl)cc2)c1=O | 
26 | 36 | 49 | CC(C)Oc1ccc(Nc2nc(=O)n(C(C)C)c(=O)n2Cc2ccc(Cl)cc2)cc1F | 
